Experimental data from ChEMBL document CHEMBL1131454 (J Med Chem, 1998).

Legend:
[1] = target: T1, Glucocorticoid receptor (Homo sapiens, UniProt P04150)
T1 sequence (P04150 whole entry): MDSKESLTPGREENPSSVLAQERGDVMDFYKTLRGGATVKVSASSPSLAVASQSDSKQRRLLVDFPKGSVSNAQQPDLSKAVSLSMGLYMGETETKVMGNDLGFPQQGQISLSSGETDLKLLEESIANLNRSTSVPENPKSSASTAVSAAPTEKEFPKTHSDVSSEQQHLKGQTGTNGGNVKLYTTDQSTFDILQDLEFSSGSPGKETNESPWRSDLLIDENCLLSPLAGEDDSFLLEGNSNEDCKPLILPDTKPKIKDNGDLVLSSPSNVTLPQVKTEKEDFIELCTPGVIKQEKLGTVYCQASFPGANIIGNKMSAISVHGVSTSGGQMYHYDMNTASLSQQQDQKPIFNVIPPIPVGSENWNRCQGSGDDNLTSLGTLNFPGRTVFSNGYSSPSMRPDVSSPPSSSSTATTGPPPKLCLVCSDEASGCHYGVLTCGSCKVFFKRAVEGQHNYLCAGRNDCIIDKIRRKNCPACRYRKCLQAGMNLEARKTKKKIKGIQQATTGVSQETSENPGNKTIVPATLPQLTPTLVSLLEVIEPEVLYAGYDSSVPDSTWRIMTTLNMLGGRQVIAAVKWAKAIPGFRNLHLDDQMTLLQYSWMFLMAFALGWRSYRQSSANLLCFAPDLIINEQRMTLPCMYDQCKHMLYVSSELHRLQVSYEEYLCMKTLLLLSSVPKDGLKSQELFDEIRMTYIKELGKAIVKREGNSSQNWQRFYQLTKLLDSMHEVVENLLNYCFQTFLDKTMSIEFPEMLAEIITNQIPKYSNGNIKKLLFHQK

[2] = target: T2, Mineralocorticoid receptor (Homo sapiens, UniProt P08235); assay: Antagonistic activity was determined in Human mineralocorticoid receptor(hMR) of CV-1 cells in cotransfection assay.; type: functional, cell-based
T2 sequence (P08235 whole entry): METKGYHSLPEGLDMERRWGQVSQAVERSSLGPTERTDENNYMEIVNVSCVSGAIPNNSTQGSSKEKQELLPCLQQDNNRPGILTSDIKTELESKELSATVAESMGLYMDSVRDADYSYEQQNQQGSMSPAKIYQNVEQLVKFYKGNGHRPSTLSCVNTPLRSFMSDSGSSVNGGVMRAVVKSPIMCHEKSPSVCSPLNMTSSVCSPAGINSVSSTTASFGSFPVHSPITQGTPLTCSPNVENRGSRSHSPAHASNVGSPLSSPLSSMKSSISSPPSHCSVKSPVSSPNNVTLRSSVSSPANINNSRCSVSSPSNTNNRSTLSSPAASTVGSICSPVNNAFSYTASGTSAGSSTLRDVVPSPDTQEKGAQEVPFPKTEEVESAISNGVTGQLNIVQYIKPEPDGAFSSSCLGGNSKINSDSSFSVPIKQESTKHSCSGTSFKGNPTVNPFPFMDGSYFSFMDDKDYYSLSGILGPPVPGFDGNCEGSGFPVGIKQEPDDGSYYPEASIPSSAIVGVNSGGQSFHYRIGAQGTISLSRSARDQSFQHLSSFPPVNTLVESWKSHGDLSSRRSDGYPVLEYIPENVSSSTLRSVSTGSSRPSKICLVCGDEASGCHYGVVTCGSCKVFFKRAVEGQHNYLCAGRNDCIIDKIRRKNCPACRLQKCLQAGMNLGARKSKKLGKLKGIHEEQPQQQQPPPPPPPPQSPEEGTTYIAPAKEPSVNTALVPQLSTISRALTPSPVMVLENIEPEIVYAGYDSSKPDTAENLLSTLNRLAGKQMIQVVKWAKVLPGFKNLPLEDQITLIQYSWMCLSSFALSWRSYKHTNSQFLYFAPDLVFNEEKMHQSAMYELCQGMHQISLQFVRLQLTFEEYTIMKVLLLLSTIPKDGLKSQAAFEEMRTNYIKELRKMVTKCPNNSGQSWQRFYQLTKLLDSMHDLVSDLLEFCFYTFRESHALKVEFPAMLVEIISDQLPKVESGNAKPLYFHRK

[3] = target: T3, Progesterone receptor (Homo sapiens) (UniProt P06401); assay: Human progesterone receptor (hPR) antagonist efficacy was determined as a function (%) of maximal inhibition of progesterone at EC50 value.; type: functional
T3 sequence (whole entry): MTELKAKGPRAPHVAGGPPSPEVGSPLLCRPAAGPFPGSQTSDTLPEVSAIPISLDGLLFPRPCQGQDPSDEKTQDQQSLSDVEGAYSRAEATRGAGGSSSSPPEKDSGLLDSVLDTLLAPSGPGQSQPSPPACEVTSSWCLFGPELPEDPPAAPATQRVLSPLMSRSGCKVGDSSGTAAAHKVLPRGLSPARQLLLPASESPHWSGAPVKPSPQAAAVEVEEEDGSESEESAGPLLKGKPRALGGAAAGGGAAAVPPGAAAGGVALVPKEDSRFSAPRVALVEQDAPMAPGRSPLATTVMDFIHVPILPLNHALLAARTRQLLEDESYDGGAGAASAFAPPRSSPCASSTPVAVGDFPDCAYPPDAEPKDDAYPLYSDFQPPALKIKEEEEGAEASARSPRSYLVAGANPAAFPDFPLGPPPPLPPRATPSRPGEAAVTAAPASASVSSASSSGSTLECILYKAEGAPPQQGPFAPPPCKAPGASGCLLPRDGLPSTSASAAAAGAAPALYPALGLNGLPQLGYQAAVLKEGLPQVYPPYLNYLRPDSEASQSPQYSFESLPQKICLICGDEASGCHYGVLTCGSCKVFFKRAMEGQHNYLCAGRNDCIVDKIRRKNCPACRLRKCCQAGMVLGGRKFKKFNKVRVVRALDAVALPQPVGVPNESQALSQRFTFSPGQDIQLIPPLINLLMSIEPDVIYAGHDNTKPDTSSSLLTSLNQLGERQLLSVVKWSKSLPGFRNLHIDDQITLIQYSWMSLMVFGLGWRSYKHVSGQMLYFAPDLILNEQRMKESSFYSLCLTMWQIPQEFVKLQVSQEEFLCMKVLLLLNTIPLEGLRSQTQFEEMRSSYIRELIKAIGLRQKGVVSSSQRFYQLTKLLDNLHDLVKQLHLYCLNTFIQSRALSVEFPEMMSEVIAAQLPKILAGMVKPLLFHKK
How it was run: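 hPR antagonist-mode cotransfection in CV-1 cells transiently transfected by calcium phosphate coprecipitation with hPR plasmid, MTV-LUC reporter, pRS-β-Gal and filler DNA. […] Values come from one, two, or at least three experiments in triplicate.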

[4] = target: T4, Progesterone receptor (Homo sapiens, UniProt P06401); assay: The binding affinity on Human progesterone receptor (hPR-A) using progesterone as radioligand.
T4 sequence (P06401 whole entry): T3 sequence (whole entry)

Structure (SMILES) | IC50 [1] [nM] | IC50 [2] [nM] | Efficacy [3] [%] | Ki [4] [nM]
CC1=CC(C)(C)Nc2ccc3c(c21)C(c1ccc(C)cc1)Oc1ccccc1-3 (stereo not drawn) | 294 | 1590 | 38 | 2.3
CC1=CC(C)(C)Nc2ccc3c(c21)C(c1ccc(C)c(F)c1)Oc1ccccc1-3 (stereo not drawn) | 185 | 1000 | < 20 | 1.8
CC1=CC(C)(C)Nc2ccc3c(c21)C(c1ccc(Cl)c(Cl)c1)Oc1ccccc1-3 (stereo not drawn) | 80 | 1060 | 42 | 3.4
CC1=CC(C)(C)Nc2ccc3c(c21)C(c1cccc(Cl)c1)Oc1ccccc1-3 (stereo not drawn) | 136 | 748 | 37 | 0.43
CC1=CC(C)(C)Nc2ccc3c(c21)C(c1ccc(Br)cc1)Oc1ccccc1-3 (stereo not drawn) | 115 | 977 | 42 | 0.55
CC1=CC(C)(C)Nc2ccc3c(c21)C(c1ccc(Cl)c(C)c1)Oc1ccccc1-3 (stereo not drawn) | 275 | 2030 | < 20 | 1.2
CC1=CC(C)(C)Nc2ccc3c(c21)C(c1cc(Cl)cc(Cl)c1)Oc1ccccc1-3 (stereo not drawn) | 225 | > 10000 | < 20 | 1.7
CC1=CC(C)(C)Nc2ccc3c(c21)C(c1cccc(C(F)(F)F)c1)Oc1ccccc1-3 (stereo not drawn) | 505 | 2220 | < 20 | 2.6
CC1=CC(C)(C)Nc2ccc3c(c21)C(c1ccc(Cl)c(F)c1)Oc1ccccc1-3 (stereo not drawn) | 171 | 1360 | < 20 | 0.41
CC1=CC(C)(C)Nc2ccc3c(c21)C(c1cc(C)cc(Br)c1)Oc1ccccc1-3 (stereo not drawn) | 166 | > 10000 | 31 | 0.87
CC1=CC(C)(C)Nc2ccc3c(c21)C(c1ccc(Cl)cc1)Oc1ccccc1-3 (stereo not drawn) | 339 | 1520 | 31 | 0.7
CC1=CC(C)(C)Nc2ccc3c(c21)C(c1cccc(Br)c1)Oc1ccccc1-3 (stereo not drawn) | 266 | 1070 | 41 | 1.1
